In ChEMBL document CHEMBL1123999, “Synthesis and antiviral activity of certain 4- and 4,5-disubstituted 7-[(2-hydroxyethoxy)methyl]pyrrolo[2,3-d]pyrimidines” (J Med Chem, 1988) one finds IC50 data, which are given here for 36 compounds.

A value given as a limit tells only on which side of the number the result lay.

Assay [1] has as its system Human betaherpesvirus 5. The assay is described as follows: Inhibitory concentration against human cytomegalovirus (HCMV) in plaque reduction assay. The class given is functional, organism-based. In outline:
(§1)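 HFF monolayers were infected with the Towne strain of HCMV (plaque-purified isolate P0), about 50 PFU in a 0.2 mL inoculum. Compounds were dissolved in the overlay medium, with 100 μM the highest concentration tested. Plaques were counted. I50 was taken from linear regression of percent inhibition against log concentration. Acyclovir, ganciclovir and vidarabine served as positive controls.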
Background: In a plaque reduction assay, fewer plaques than in the control indicate reduced infectivity or spread.

For assay [2], the system named is HFF. The assay is described as follows: Cytotoxicity against uninfected human foreskin fibroblast(HFF cells). Type of assay: functional, cell-based. In short, it runs like this: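 Uninfected HFF monolayers in the HCMV plaque assay. Drug-induced cytopathology was scored visually at 35- and 60-fold magnification, on a 0 to 4+ scale, on the day of staining for plaque enumeration. I50 was taken from linear regression of percent inhibition against log concentration.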

The test system of assay [3] is Human alphaherpesvirus 1. The assay is described as follows: Inhibitory concentration against HSV-1 in plaque reduction assay.
Assay [4] is described as follows: Cytotoxicity against uninfected monkey kidney cells (BSC-1). Conditions: Cercopithecidae. Type of assay: functional, cell-based. In outline:
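Uninfected BSC-1 (African green monkey kidney) monolayers, grown in MEM with Earle salts plus 10% FBS, in the HSV-1 plaque assay. Cytopathology was scored visually at 35- and 60-fold magnification, on a 0 to 4+ scale, on the day of staining for plaques. I50 was taken from regression of percent inhibition against log concentration.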

Assay [5] relates to Human betaherpesvirus 5. Nature of the assay: Inhibitory concentration against human cytomegalovirus (HCMV) in plaque reduction assay at 100 uM concentration. The class given is functional, organism-based. Conditions: read-out: I50. In short, it runs like this: as §1
A short description of assay [6]: Cytotoxicity against human neoplastic cell line(KB cells). Type of assay: functional, cell-based. Conditions: read-out: I50. In short, it runs like this:
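KB cells (human epidermoid oral carcinoma) grown in MEM with Hanks salts plus 5% fetal bovine serum. Uptake of radioactive precursors into DNA, RNA and protein was measured. I50 values came from linear regression of percent inhibition against log concentration. The three I50 values (DNA, RNA, protein) were averaged. Positive controls were acyclovir, ganciclovir and vidarabine.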

Assay [7] is described as follows: Inhibition against human neoplastic cell line(KB cells). Conditions: read-out: I50. Type of assay: functional, cell-based. In short, it runs like this:
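KB cells (human epidermoid oral carcinoma) grown in MEM with Hanks salts plus 5% fetal bovine serum. Cytotoxicity read as inhibition of radioactive precursor incorporation into DNA, RNA and protein. I50 for each of the three came from linear regression of percent inhibition against log drug concentration, and the three I50s were averaged. Highest concentration tested 100 μM.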

As for `CSc1ncnc2c1c(Br)cn2[C@@H]1O[C@H](CO)[C@@H](O)[C@H]1O`, the IC50 in assay [1] and in assay [2] was over 100 µM each time.
Regarding `OC[C@H]1O[C@@H](n2ccc3c(N4CCCCC4)ncnc32)[C@H](O)[C@@H]1O`, the IC50 in assay [1] and in assay [2] was over 100 µM in each case.
As for `CNc1ncnc2c1ccn2COCCO`, the IC50 in assay [1], in assay [2], in assay [3] and in assay [4] was over 100 µM in each case.
Turning to `CN(C)c1ncnc2c1ccn2COCCO`, the IC50 in assay [1], in assay [2], in assay [3] and in assay [4] was over 100 µM each time.
In the case of `CCNc1ncnc2c1c(Cl)cn2COCCO`, the IC50 in assay [1], in assay [2], in assay [3] and in assay [4] was over 100 µM each time.
Regarding `CNc1ncnc2c1c(Cl)cn2COCCO`, the IC50 in assay [1], in assay [2], in assay [3] and in assay [4] was over 100 µM in each case.
Turning to `COc1ncnc2c1ccn2COCCO`, the IC50 in assay [5], in assay [2], in assay [3] and in assay [4] was over 100 µM in each case.
For the compound `CCNc1ncnc2c1c(Br)cn2COCCO`, the IC50 in assay [1] is over 100 µM; in assay [2], over 100 µM; in assay [3], over 320 µM; in assay [4], over 320 µM.
Consider `CNc1ncnc2c1ccn2[C@@H]1O[C@H](CO)[C@@H](O)[C@H]1O`, for which the IC50 in assay [1] is 37 µM; in assay [2], over 100 µM.
Take `CN(C)c1ncnc2c1ccn2[C@@H]1O[C@H](CO)[C@@H](O)[C@H]1O`: the IC50 came out at 1.2 µM in assay [1] (read-out: I50) and 2 µM in assay [2] (read-out: I50).
`OC[C@H]1O[C@@H](n2cc(I)c3c(Cl)ncnc32)[C@H](O)[C@@H]1O`: the IC50 in assay [1] (read-out: I50) is 31 µM; in assay [2] (read-out: I50), 13 µM.
With `COc1ncnc2c1ccn2[C@@H]1O[C@H](CO)[C@@H](O)[C@H]1O`, the IC50 came to 10 µM in assay [1] (read-out: I50) and 46 µM in assay [2] (read-out: I50).
Turning to `OCCOCn1cc(Br)c2c(Cl)ncnc21`, the IC50 in assay [1], in assay [2], in assay [3] and in assay [4] was over 100 µM in each case.
With `OC[C@H]1O[C@@H](n2ccc3c(S)ncnc32)[C@H](O)[C@@H]1O`, the IC50 in assay [1] and in assay [2] was over 100 µM throughout.
As to `C[Se]c1ncnc2c1ccn2C1O[C@H](CO)[C@@H](O)[C@H]1O` (some centres undefined), the IC50 in assay [1] was 4 µM; in assay [2] it was 1.5 µM.
Regarding `NNc1ncnc2c1ccn2C1O[C@H](CO)[C@@H](O)[C@H]1O` (some centres undefined), the IC50 turned out to be 4 µM in assay [1] (read-out: I50) and 2 µM in assay [2] (read-out: I50).
Consider `OC[C@H]1OC(n2ccc3cncnc32)[C@H](O)[C@@H]1O` (some centres undefined), for which the IC50 in assay [1] worked out at 0.4 µM; in assay [2], 2 µM.
Consider `CN(C)c1ncnc2c1c(Br)cn2C1O[C@H](CO)[C@@H](O)[C@H]1O` (some centres undefined), for which the IC50 in assay [1] stood at 16 µM; in assay [2] it was 10 µM.
As to `CNc1ncnc2c1c(Br)cn2C1O[C@H](CO)[C@@H](O)[C@H]1O` (some centres undefined), the IC50 in assay [1] (read-out: I50) and in assay [2] (read-out: I50) was over 100 µM each time.
With `OC[C@H]1OC(n2cc(Br)c3c(Cl)ncnc32)[C@H](O)[C@@H]1O` (some centres undefined), the IC50 in assay [1] (read-out: I50) was determined as 29 µM; in assay [2] (read-out: I50), 31 µM.
On to `OC[C@H]1OC(n2cc(Br)c3c(S)ncnc32)[C@H](O)[C@@H]1O` (some centres undefined), for which the IC50 is 39 µM in assay [1] and over 100 µM in assay [2].
As for `OC[C@H]1OC(n2ccc3c(SC4C=CC=CC=C4)ncnc32)[C@H](O)[C@@H]1O` (some centres undefined), the IC50 in assay [1] and in assay [2] was over 100 µM each time.
As for `OC[C@H]1OC(n2cc(Br)c3cncnc32)[C@H](O)[C@@H]1O` (some centres undefined), the IC50 in assay [1] (read-out: I50) was found to be 23 µM; in assay [2] (read-out: I50), 31 µM.
Consider `Nc1ncnc2c1c(Br)cn2[C@@H]1O[C@H](CO)[C@@H](O)[C@H]1O`, for which the IC50 came to 0.5 µM in assay [1] (read-out: I50), 2.3 µM in assay [6] and 4.5 µM in assay [2] (read-out: I50).
For the compound `Nc1ncnc2c1c(I)cn2COCCO`, the IC50 was 24 µM in assay [1]; 100 µM in assay [2]; 1.2 µM in assay [7]; 100 µM in assay [3]; over 100 µM in assay [4].
Regarding `CNc1ncnc2c1c(Br)cn2COCCO`, the IC50 in assay [1], in assay [2], in assay [3] and in assay [4] was over 100 µM throughout.
Consider `Nc1ncnc2c1c(Cl)cn2COCCO`, for which the IC50 in assay [1] was 16 µM; in assay [2] it was over 100 µM; in assay [7], 0.82 µM; in assay [3] it was 77 µM; in assay [4], over 100 µM.
With `Nc1ncnc2c1c(Br)cn2COCCO`, the IC50 in assay [1] was 3.9 µM; in assay [6], 100 µM; in assay [2], 100 µM; in assay [3], 16 µM; in assay [4], over 100 µM.
As for `OCCOCn1cc(I)c2c(Cl)ncnc21`, the IC50 in assay [1], in assay [2], in assay [3] and in assay [4] was over 100 µM in each case.
Regarding `OCCOCn1cc(Cl)c2c(Cl)ncnc21`, the IC50 in assay [1], in assay [2], in assay [3] and in assay [4] was over 100 µM in each case.
On to `Nc1ncnc2c1c(Cl)cn2[C@@H]1O[C@H](CO)[C@@H](O)[C@H]1O`, for which the IC50 in assay [1] (read-out: I50) came to 4.4 µM; in assay [6] it was 6.5 µM; in assay [2] (read-out: I50) it was 10 µM.
As to `Nc1nc2c(ncn2COCCO)c(=O)[nH]1` [ACYCLOVIR], the IC50 was 63 µM in assay [1], over 100 µM in assay [2], 2.6 µM in assay [3] and over 100 µM in assay [4].
For `Nc1nc2c(ncn2COC(CO)CO)c(=O)[nH]1` [GANCICLOVIR], the IC50 in assay [1] was 8.8 µM; in assay [2], over 100 µM; in assay [3], 3 µM; in assay [4] it was over 100 µM.
On to `O=c1[nH]cnc2c1ccn2[C@@H]1O[C@H](CO)[C@@H](O)[C@H]1O` [IMMUNICILLIN H], for which the IC50 in assay [1] (read-out: I50) was 3.5 µM; in assay [2] (read-out: I50), 10 µM.
Take `Nc1ncnc2c1c(I)cn2[C@@H]1O[C@H](CO)[C@@H](O)[C@H]1O` [IODOTUBERCIDIN]: the figures for the IC50 in assay [1] (read-out: I50), in assay [6] and in assay [2] (read-out: I50) were 0.4 µM, 2.1 µM and 2 µM, respectively.
For `Nc1ncnc2c1ccn2[C@@H]1O[C@H](CO)[C@@H](O)[C@H]1O` [TUBERCIDIN], the IC50 in assay [1] is 0.5 µM; in assay [6] it was 0.6 µM; in assay [2] it was 0.4 µM.
